# Reference: ChEMBL document CHEMBL1128252, “Synthesis and anti-HIV-1 activity of 4,5,6,7-tetrahydro-5-methylimidazo [4,5,1-jk][1,4]benzodiazepin-2(1H)-one (TIBO) derivatives. 3” (J Med Chem, 1995)
# Key:
# [1] = system: Human immunodeficiency virus 1; experiment: (§1) Effective concentration required to achieve 50% protection of MT-4 cells against the cytopathic effect of HIV-1.; type: functional, organism-based; conditions: Human immunodeficiency virus 1, MT4
# In short: (§2)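 MT-4 cells infected with HIV-1 and incubated with a range of compound concentrations. Viable cells were counted 5 days post-infection by MTT staining. IC50 is the concentration protecting 50% of cells from virus-induced cytopathic effect. Values are means over n assays, where n varies per compound.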
# [2] = system: Human immunodeficiency virus 1; experiment: as §1; type: functional, organism-based, MT4; in short: as §2
# [3] = system: MT4; experiment: Effective concentration of compound required to achieve 50% protection of MT-4 cells against the cytopathic effect of HIV-1 number of experiments = 6; type: functional, cell-based; conditions: Homo sapiens; in short: as §2
# [4] = system: MT4; experiment: Effective concentration of compound required to achieve 50% protection of MT-4 cells against the cytopathic effect of HIV-1 number of experiments = 8; type: functional, cell-based; conditions: Homo sapiens; in short: as §2
# [5] = system: MT4; experiment: Effective concentration of compound required to achieve 50% protection of MT-4 cells against the cytopathic effect of HIV-1 number of experiments = 4; type: functional, cell-based; conditions: Homo sapiens; in short: as §2
# [6] = system: MT4; experiment: Effective concentration of compound required to achieve 50% protection of MT-4 cells against the cytopathic effect of HIV-1 number of experiments = 53; type: functional, cell-based; conditions: Homo sapiens; in short: as §2
# [7] = system: MT4; experiment: Effective concentration of compound required to achieve 50% protection of MT-4 cells against the cytopathic effect of HIV-1 number of experiments = 20; type: functional, cell-based; conditions: Homo sapiens; in short: as §2
# [8] = system: MT4; experiment: Effective concentration of compound required to achieve 50% protection of MT-4 cells against the cytopathic effect of HIV-1 number of experiments = 24; type: functional, cell-based; conditions: Homo sapiens; in short: as §2
# [9] = Human immunodeficiency virus 1, MT4
Structure (SMILES),IC50 [1],other results
CCCC1CNCc2cccc3nc(O)n1c23 (stereo not drawn),,"IC50 [2, 9]: > 250 µM"
CCCN1Cc2cccc3nc(O)n(c23)CC1=O,,"IC50 [2, 9]: > 250 µM"
CC(C)=CCN1CCn2c(S)nc3cc(Cl)c4c(c32)C1CC4 (stereo not drawn),> 2 µM,
CC(C)=CCN1[C@H](C)Cn2c(=S)[nH]c3cc(Cl)cc(c32)[C@H]1C,0.48 µM,
CCCC1Cn2c(O)nc3cccc(c32)CN1 (stereo not drawn),,"IC50 [2, 9]: > 250 µM"
C[C@@H]1CN(CC2CC2)Cc2cc(Cl)cc3[nH]c(=S)n1c23,,IC50 [3]: 2.18 µM
CC(C)=CCN1CCn2c(S)nc3cc(Cl)cc(c32)C1CC(C)C (stereo not drawn),> 2 µM,
CC(C)=CCN1Cc2cc(Cl)cc3nc(O)n(c23)C[C@@H]1C(C)C,> 10 µM,
CC(C)=CCN1CCn2c(O)nc3cc(Cl)cc(c32)C1CC(C)C (stereo not drawn),> 2 µM,
CC(C)=CCN1[C@@H](C)Cn2c(S)nc3cc(Cl)cc(c32)[C@@H]1C,> 10 µM,
C/C=C1/CC2Cn3c(S)nc4cc(Cl)cc(c43)CN2C1 (stereo not drawn),3.76 µM,
C=C1CC2Cn3c(S)nc4cc(Cl)cc(c43)CN2C1 (stereo not drawn),> 10 µM,
CC(C)C1CNCc2cccc3nc(O)n1c23 (stereo not drawn),,"IC50 [2, 9]: > 250 µM"
Sc1nc2cc(Cl)cc3c2n1CCN1CCCC31 (stereo not drawn),> 2 µM,
CC(C)=CCN1Cc2cccc3nc(O)n(c23)C[C@H]1C,,IC50 [4]: 3.32 µM
CC(C)=CCN1[C@H](C)Cn2c(=O)[nH]c3cc(Cl)cc(c32)[C@H]1C,0.23 µM,
C[C@@H]1Cn2c(O)nc3cc(Cl)cc(c32)CN1,,"IC50 [2, 9]: > 250 µM"
S=c1[nH]c2cccc3c2n1-c1ccccc1N(CC1CC1)C3,,"IC50 [2, 9]: > 10 µM"
C=C(C)CN1Cc2cccc3[nH]c(=O)n(c23)CC1CC (stereo not drawn),,IC50 [5]: > 50 µM
CC(C)[C@H]1Cn2c(O)nc3cccc(c32)CN1,,"IC50 [2, 9]: > 250 µM"
CC(C)=CCN1Cc2cc(Cl)cc3[nH]c(=O)n(c23)C[C@H]1C,,"IC50 [2, 9]: 0.18 µM"
CCCC1CN(CCC)Cc2cccc3[nH]c(=O)n1c23 (stereo not drawn),,"IC50 [2, 9]: > 180 µM"
CC(C)=CCN1CCn2c(=S)[nH]c3cc(Cl)cc(c32)C1C (stereo not drawn),0.023 µM,
C=C(C)CN1Cc2cccc3[nH]c(=O)n(c23)C(CCC)C1 (stereo not drawn),,"IC50 [2, 9]: 48.1 µM"

Structure (SMILES),IC50 [1],other results
CC(C)=CCN1CCn2c(=O)[nH]c3cc(Cl)cc(c32)C1C (stereo not drawn),0.16 µM,
O=C1Nc2ccccc2-n2c(S)nc3cccc1c32,> 250 µM,
CCCN1Cc2cc(Cl)cc3[nH]c(=S)n(c23)C(=O)C1C (stereo not drawn),> 50 µM,
CC(C)=CCN1Cc2cc(Cl)cc3nc(S)n(c23)C[C@H]1C(C)C,> 10 µM,
C=C(C)CN1Cc2cccc3nc(O)n(c23)CC1CCC (stereo not drawn),,"IC50 [2, 9]: > 10 µM"
CC(C)=CCN1Cc2cc(Cl)cc3nc(S)n(c23)C[C@H]1C,,IC50 [6]: 0.043 µM
Oc1nc2cccc3c2n1CC1CCCN1C3 (stereo not drawn),> 250 µM,
CCCN1C(=O)c2cccc3nc(O)n(c23)CC1C (stereo not drawn),,IC50 [5]: > 250 µM
CC(C)=CCN1Cc2c(Cl)ccc3nc(S)n(c23)C[C@H]1C,,IC50 [7]: 0.005 µM
Oc1nc2cccc3c2n1CC1CCCCN1C3 (stereo not drawn),,IC50 [4]: > 250 µM
C[C@@H]1Cn2c(S)nc3cc(Cl)cc(c32)CN1CC1CC1,0.034 µM,
CC(C)=CCN1[C@@H](C)Cn2c(=O)[nH]c3cc(Cl)cc(c32)[C@@H]1C,> 5 µM,
S=c1[nH]c2cc(Cl)cc3c2n1CCN1CCCCC31 (stereo not drawn),> 2 µM,
O=C1CCC2c3cc(Cl)cc4nc(S)n(c34)CCN12 (stereo not drawn),,"IC50 [2, 9]: > 250 µM"
C=C(C)CN1Cc2cc(Cl)cc3[nH]c(=S)n(c23)[C@@H](C)C1,0.67 µM,
CC(C)=CCN1CCn2c(=S)[nH]c3ccc(Cl)c(c32)C1,,"IC50 [2, 9]: 0.046 µM"
CC(C)=CCN1CCn2c(=O)[nH]c3ccc(Cl)c(c32)C1C (stereo not drawn),,"IC50 [2, 9]: 0.145 µM"
C=C(C)CN1Cc2cccc3[nH]c(=O)n(c23)CC1C (stereo not drawn),,IC50 [8]: 34.7 µM
CC(C)=CCN1CCn2c(=S)[nH]c3ccc(Cl)c(c32)C1C (stereo not drawn),,"IC50 [2, 9]: 0.012 µM"
CC(C)=CCN1CCn2c(=O)[nH]c3cccc(c32)C1C (stereo not drawn),,"IC50 [2, 9]: 12.1 µM"
CC(C)=CCN1CCn2c(=S)[nH]c3cc(Cl)cc(c32)C1,0.16 µM,
C=C(C)CN1Cc2cccc3[nH]c(=O)n(c23)C(C(C)C)C1 (stereo not drawn),,"IC50 [2, 9]: 12.6 µM"
CC(C)=CCN1CC(C)n2c(S)nc3cccc(c32)C1C (stereo in doubt; 1bg),,IC50 ([2]; mt4): 25.8 µM
CC(C)=CCN1CC(C)n2c(S)nc3cccc(c32)C1C (stereo in doubt; 1bh),,IC50 ([2]; mt4): > 10 µM

# More lines, main results first:
IC50 [1],Structure (SMILES),other results
> 250 µM,CC1Cn2c(O)nc3cccc(c32)CN1 (stereo not drawn),
0.026 µM,C=C(C)CN1Cc2cccc3nc(S)n(c23)C[C@H]1C,
> 10 µM,CC(C)=CCN1Cc2cccc3nc(O)n(c23)C[C@@H]1C(C)C,
> 250 µM,Oc1nc2cccc3c2n1CC(c1ccccc1)NC3 (stereo not drawn),
> 10 µM,C=C(C)CN1Cc2cccc3nc(O)n(c23)CC1c1ccccc1 (stereo not drawn),
73.3 µM,CCCN1Cc2cccc3[nH]c(=O)n(c23)C(C(C)C)C1 (stereo not drawn),
> 83 µM,CCCN1CCn2c(=O)[nH]c3cccc(c32)C1C (stereo not drawn),
> 250 µM,CCCN1Cc2cccc3nc(O)n(c23)C(c2ccccc2)C1 (stereo not drawn),
> 250 µM,CC1(C)Cn2c(O)nc3cccc(c32)CN1,
> 250 µM,C=C(C)CN1Cc2cccc3nc(O)n(c23)C(c2ccccc2)C1 (stereo not drawn),
> 250 µM,CC(C)C1Cn2c(O)nc3cccc(c32)CN1 (stereo not drawn),
56.7 µM,CC(C)=CCN1Cc2cccc3nc(O)n(c23)C(C)C1C (stereo not drawn),
23.1 µM,C=C(C)CN1Cc2cccc3[nH]c(=O)n(c23)CC1(C)C,
> 250 µM,CC1NCCn2c(O)nc3cccc1c32 (stereo not drawn),
0.06 µM,C[C@@H]1Cn2c(S)nc3cccc(c32)CN1CC1CC1,
> 250 µM,Oc1nc2cccc3c2n1C(c1ccccc1)CNC3 (stereo not drawn),
> 2 µM,CC(C)=CCN1CCn2c(S)nc3cccc(c32)C1c1ccccc1 (stereo not drawn),
1.15 µM,CC(C)=CCN1C(C)Cn2c(=S)[nH]c3cccc(c32)C1C (stereo not drawn),IC50 [4]: 0.042 µM
> 10 µM,C=C(C)CN1Cc2cccc3nc(O)n(c23)C[C@@H]1C(C)C,
> 10 µM,CC(C)=CCN1Cc2cccc3nc(S)n(c23)C[C@@H]1C(C)C,
> 250 µM,CCC1Cn2c(O)nc3cccc(c32)CN1 (stereo not drawn),
> 250 µM,CC1CNCc2cccc3nc(O)n1c23 (stereo not drawn),
> 10 µM,CC(C)[C@H]1Cn2c(O)nc3cc(Cl)cc(c32)CN1,
2.43 µM,CCCN1CCn2c(=S)[nH]c3cccc(c32)C1C (stereo not drawn),
0.078 µM,CC(C)=CCN1CCn2c(=S)[nH]c3cccc(c32)C1C (stereo not drawn),
14.3 µM,CC(C)=CCN1Cc2cccc3[nH]c(=S)n(c23)C(C)C1C (stereo not drawn),"IC50 [2, 9]: 2.22 µM"
32.1 µM,C=C(C)CN1Cc2cccc3[nH]c(=O)n(c23)C(C)C1 (stereo not drawn),
13.4 µM,CC1C(C)n2c(S)nc3cccc(c32)CN1CC1CC1 (stereo not drawn),
